Experimental data published in ChEMBL document CHEMBL1255494, “In vivo comparison of the pharmacodynamic targets for echinocandin drugs against Candida species” (Antimicrob Agents Chemother, 2010).
≈ marks a conversion by molar mass, not a printed value.

Tests used:
[1] = Cmax in Candida albicans infected neutropenic ICR Swiss mouse at 20 mg/kg, ip; format: ADME, organism-based; parameters: dose 20 mg/kg, route intraperitoneal; settings: ICR Swiss, in vivo
Procedure, shortened: (§1)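 Neutropenic female ICR Swiss mice (cyclophosphamide sc at 150 mg/kg on day −4, 100 mg/kg on day −1 and day +2) infected iv via tail vein with Candida; single ip doses of 5, 20 or 80 mg/kg. Serum drawn from 3 mice per time point at eight time points and assayed by microbiologic assay (C. albicans K1) or […]. Noncompartmental analysis; AUC by trapezoidal rule.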

Candida albicans [2] = assay: Antifungal activity against Candida albicans infected in ICR Swiss mouse; format: functional
Procedure, shortened: (§2)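 Female ICR Swiss mice, neutropenic via cyclophosphamide s.c. (150 mg/kg day −4, 100 mg/kg day −1 and day +2), infected by tail-vein injection of clinical isolates 2 h before therapy. Intraperitoneal dosing every 24 h for 4 days, 4–6 dose levels from 0.078 to 160 mg/kg, 3 mice per regimen. Kidney CFU counted at 96 h. Sigmoid dose-effect fit gives static dose and 1 log kill dose relative to burden at start of therapy.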

Nakaseomyces glabratus [3] = assay: Antifungal activity against Candida glabrata 5376 after 24 hrs; format: functional; settings: Nakaseomyces glabratus, 5376, 24 h
Procedure, shortened: (§3)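 Broth microdilution per CLSI M27-A3 in RPMI 1640; inoculum 0.5 × 10³ to 2.5 × 10³ cells/ml, 35°C. […] Three separate occasions in duplicate, mean reported; C. krusei ATCC 6258 and C. parapsilosis ATCC 22019 as daily QC.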

[4] = AUC (0 to 24 hrs) in Candida albicans infected neutropenic ICR Swiss mouse at 20 mg/kg, ip; format: ADME, organism-based; parameters: time < 24 hr, dose 20 mg/kg, route intraperitoneal; settings: plasma; procedure, shortened: as §1
Nakaseomyces glabratus [5] = assay: Antifungal activity against Candida glabrata 513 after 24 hrs; format: functional; settings: Nakaseomyces glabratus, 513, 24 h; procedure, shortened: as §3
Candida albicans [6] = assay: Antifungal activity against Candida albicans 98-17 after 24 hrs; format: functional; settings: 98-17, 24 h
Procedure, shortened: (§4)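 MICs by CLSI M27-A3 broth dilution in RPMI 1640, inoculum 0.5 × 10³ to 2.5 × 10³ cells/ml, 35°C. Read visually at 24 h as the lowest concentration giving ≥50% growth reduction versus control. Run on three occasions in duplicate and reported as the mean. C. krusei ATCC 6258 and C. parapsilosis ATCC 22019 served as QC strains.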

Nakaseomyces glabratus [7] = assay: Antifungal activity against Candida glabrata infected in ICR Swiss mouse; format: functional; procedure, shortened: as §2
Candida parapsilosis [8] = assay: Antifungal activity against Candida parapsilosis 20450.096 after 24 hrs; format: functional; settings: Lodderomyces parapsilosis, 20450.096, 24 h; procedure, shortened: as §4
Candida parapsilosis [9] = assay: Fungistatic activity against Candida parapsilosis infected in neutropenic ICR Swiss mouse after 24 hrs; format: functional; procedure, shortened: as §2
Candida albicans [10] = assay: Antifungal activity against Candida albicans 570 after 24 hrs; format: functional; settings: Candida albicans, 570, 24 h; procedure, shortened: as §4
Candida parapsilosis [11] = assay: Antifungal activity against Candida parapsilosis 20519.069 after 24 hrs; format: functional; settings: Lodderomyces parapsilosis, 20519.069, 24 h; procedure, shortened: as §4
[12] = Cmax in Candida albicans infected neutropenic ICR Swiss mouse at 80 mg/kg, ip; format: ADME, organism-based; parameters: dose 80 mg/kg, route intraperitoneal; settings: ICR Swiss, in vivo; procedure, shortened: as §1
Candida parapsilosis [13] = assay: Antifungal activity against Candida parapsilosis 20477.048 after 24 hrs; format: functional; settings: Lodderomyces parapsilosis, 20477.048, 24 h; procedure, shortened: as §4
Nakaseomyces glabratus [14] = assay: Antifungal activity against Candida glabrata infected in neutropenic ICR Swiss mouse assessed log reduction in bacterial count […]; format: functional; procedure, shortened: as §2
Candida albicans [15] = assay: Fungistatic activity against Candida albicans infected in neutropenic ICR Swiss mouse after 24 hrs; format: functional; procedure, shortened: as §2
Nakaseomyces glabratus [16] = assay: Antifungal activity against Candida glabrata 35315 after 24 hrs; format: functional; settings: Nakaseomyces glabratus, 35315, 24 h; procedure, shortened: as §4
Mus musculus = assay: Protein binding in Candida albicans infected neutropenic ICR Swiss mouse at 80 mg/kg, ip; format: ADME, organism-based; parameters: dose 80 mg/kg, route intraperitoneal; settings: in vivo
Candida orthopsilosis = assay: Antifungal activity against Candida orthopsilosis 20577.055 after 24 hrs; format: functional; settings: Lodderomyces orthopsilosis, 20577.055, 24 h; procedure, shortened: as §4
Candida parapsilosis [17] = assay: Antifungal activity against Candida parapsilosis 20511.092 after 24 hrs; format: functional; settings: Lodderomyces parapsilosis, 20511.092, 24 h; procedure, shortened: as §4
[18] = Cmax in Candida albicans infected neutropenic ICR Swiss mouse at 5 mg/kg, ip; format: ADME, organism-based; parameters: dose 5 mg/kg, route intraperitoneal; settings: ICR Swiss, in vivo; procedure, shortened: as §1
Candida parapsilosis [19] = assay: Antifungal activity against Candida parapsilosis 20435.057 after 24 hrs; format: functional; settings: Lodderomyces parapsilosis, 20435.057, 24 h; procedure, shortened: as §4
Candida albicans [20] = assay: Antifungal activity against Candida albicans infected in ICR Swiss mouse assessed as log reduction in bacterial count […]; format: functional; procedure, shortened: as §2
Nakaseomyces glabratus [21] = assay: Antifungal activity against Candida glabrata 34341 after 24 hrs; format: functional; settings: Nakaseomyces glabratus, 34341, 24 h; procedure, shortened: as §4
Candida parapsilosis [22] = assay: Antifungal activity against Candida parapsilosis 20385.079 after 24 hrs; format: functional; settings: Lodderomyces parapsilosis, 20385.079, 24 h; procedure, shortened: as §4
Candida parapsilosis [23] = assay: Antifungal activity against Candida parapsilosis 20423.072 after 24 hrs; format: functional; settings: Lodderomyces parapsilosis, 20423.072, 24 h; procedure, shortened: as §4
Candida parapsilosis [24] = assay: Antifungal activity against Candida parapsilosis infected in ICR Swiss mouse assessed log reduction in bacterial count […]; format: functional; procedure, shortened: as §2
Nakaseomyces glabratus [25] = assay: Antifungal activity against Candida glabrata 33609 after 24 hrs; format: functional; settings: Nakaseomyces glabratus, 33609, 24 h; procedure, shortened: as §3
Nakaseomyces glabratus [26] = assay: Antifungal activity against Candida glabrata 33616 after 24 hrs; format: functional; settings: Nakaseomyces glabratus, 33616, 24 h; procedure, shortened: as §4
Candida albicans [27] = assay: Antifungal activity against Candida albicans K1 after 24 hrs; format: functional; settings: K1, 24 h; procedure, shortened: as §3
Candida albicans [28] = assay: Antifungal activity against Candida albicans 580 after 24 hrs; format: functional; settings: Candida albicans, 580, 24 h; procedure, shortened: as §3
Candida parapsilosis [29] = assay: Antifungal activity against Candida parapsilosis 20562.03 after 24 hrs; format: functional; settings: Lodderomyces parapsilosis, 20562.03, 24 h; procedure, shortened: as §4
Candida parapsilosis [30] = assay: Antifungal activity against Candida parapsilosis 20477.078 after 24 hrs; format: functional; settings: Lodderomyces parapsilosis, 20477.078, 24 h; procedure, shortened: as §4
Nakaseomyces glabratus [31] = assay: Fungistatic activity against Candida glabrata infected in neutropenic ICR Swiss mouse after 24 hrs; format: functional; procedure, shortened: as §2
Candida albicans [32] = assay: Antifungal activity against Candida albicans 98-210 after 24 hrs; format: functional; settings: 98-210, 24 h; procedure, shortened: as §3
[33] = AUC (0 to 24 hrs) in Candida albicans infected neutropenic ICR Swiss mouse at 5 mg/kg, ip; format: ADME, organism-based; parameters: time < 24 hr, dose 5 mg/kg, route intraperitoneal; settings: plasma; procedure, shortened: as §1
Candida parapsilosis [34] = assay: Antifungal activity against Candida parapsilosis infected in ICR Swiss mouse; format: functional; procedure, shortened: as §2
Nakaseomyces glabratus [35] = assay: Antifungal activity against Candida glabrata 5592 after 24 hrs; format: functional; settings: Nakaseomyces glabratus, 5592, 24 h; procedure, shortened: as §3
Candida metapsilosis = assay: Antifungal activity against Candida metapsilosis 20463.02 after 24 hrs; format: functional; settings: Lodderomyces metapsilosis, 20463.02, 24 h; procedure, shortened: as §4
Candida albicans [36] = assay: Antifungal activity against Candida albicans 98-234 after 24 hrs; format: functional; settings: 98-234, 24 h; procedure, shortened: as §4
Nakaseomyces glabratus [37] = assay: Antifungal activity against Candida glabrata 32930 after 24 hrs; format: functional; settings: Nakaseomyces glabratus, 32930, 24 h; procedure, shortened: as §3
Candida parapsilosis [38] = assay: Antifungal activity against Candida parapsilosis 20553.009 after 24 hrs; format: functional; settings: Lodderomyces parapsilosis, 20553.009, 24 h; procedure, shortened: as §4
Candida parapsilosis [39] = assay: Antifungal activity against Candida parapsilosis 20423.078 after 24 hrs; format: functional; settings: Lodderomyces parapsilosis, 20423.078, 24 h; procedure, shortened: as §4
Candida parapsilosis [40] = assay: Antifungal activity against Candida parapsilosis 20557.012 after 24 hrs; format: functional; settings: Lodderomyces parapsilosis, 20557.012, 24 h; procedure, shortened: as §4
[41] = AUC (0 to 24 hrs) in Candida albicans infected neutropenic ICR Swiss mouse at 80 mg/kg, ip; format: ADME, organism-based; parameters: time < 24 hr, dose 80 mg/kg, route intraperitoneal; settings: plasma; procedure, shortened: as §1
Candida parapsilosis [42] = assay: Antifungal activity against Candida parapsilosis 20489.085 after 24 hrs; format: functional; settings: Lodderomyces parapsilosis, 20489.085, 24 h; procedure, shortened: as §3

Which results are given for `CC[C@H](C)C[C@H](C)CCCCCCCCC(=O)N[C@H]1C[C@@H](O)[C@@H](NCCN)NC(=O)[C@@H]2[C@@H](O)CCN2C(=O)[C@H]([C@H](O)CCN)NC(=O)[C@H]([C@H](O)[C@@H](O)c2ccc(O)cc2)NC(=O)[C@@H]2C[C@@H](O)CN2C(=O)[C@H]([C@@H](C)O)NC1=O` [CASPOFUNGIN]?
Cmax [1]: 26000 ng/mL; Emax (Candida albicans [2]): 4.1 log10 CFU/kidneys; ED50 (Candida albicans [2]; Candida albicans): 8 mg/kg; MIC (Nakaseomyces glabratus [3]): 0.03 µg/mL (≈ 0.0274 µM); AUC(0-t) at 24 h [4]: 345 µg·h/mL; MIC (Nakaseomyces glabratus [5]): 0.03 µg/mL (≈ 0.0274 µM); MIC (Candida albicans [6]): 0.12 µg/mL (≈ 0.11 µM); Emax (Nakaseomyces glabratus [7]): 7 log10 CFU/kidneys; ED50 (Nakaseomyces glabratus [7]; Nakaseomyces glabratus): 6.9 mg/kg; MIC (Candida parapsilosis [8]): 0.5 µg/mL (≈ 0.457 µM); Activity (Candida parapsilosis [9]): 3.56 mg/kg; MIC (Candida albicans [10]): 0.12 µg/mL (≈ 0.11 µM); MIC (Candida parapsilosis [11]): 1 µg/mL (≈ 0.915 µM); Cmax [12]: 58000 ng/mL; MIC (Candida parapsilosis [13]): 4 µg/mL (≈ 3.66 µM); Activity (Nakaseomyces glabratus [14]): 1.16 mg/kg; Activity (Candida albicans [15]): 0.72 mg/kg; MIC (Nakaseomyces glabratus [16]): 0.12 µg/mL (≈ 0.11 µM); Activity (Mus musculus): 97%; MIC (Candida orthopsilosis): 0.06 µg/mL (≈ 0.0549 µM); MIC (Candida parapsilosis [17]): 0.06 µg/mL (≈ 0.0549 µM); Cmax [18]: 18000 ng/mL; MIC (Candida parapsilosis [19]): 0.06 µg/mL (≈ 0.0549 µM); Activity (Candida albicans [20]): 2.91 mg/kg; MIC (Nakaseomyces glabratus [21]): 0.25 µg/mL (≈ 0.229 µM); MIC (Candida parapsilosis [22]): 0.5 µg/mL (≈ 0.457 µM); MIC (Candida parapsilosis [23]): 0.12 µg/mL (≈ 0.11 µM); Activity (Candida parapsilosis [24]): 9.84 mg/kg; MIC (Nakaseomyces glabratus [25]): 0.03 µg/mL (≈ 0.0274 µM); MIC (Nakaseomyces glabratus [26]): 0.25 µg/mL (≈ 0.229 µM); MIC (Candida albicans [27]): 0.03 µg/mL (≈ 0.0274 µM); MIC (Candida albicans [28]): 0.03 µg/mL (≈ 0.0274 µM); MIC (Candida parapsilosis [29]): 0.25 µg/mL (≈ 0.229 µM); MIC (Candida parapsilosis [30]): 0.5 µg/mL (≈ 0.457 µM); Activity (Nakaseomyces glabratus [31]): 0.33 mg/kg; MIC (Candida albicans [32]): 0.02 µg/mL (≈ 0.0183 µM); AUC(0-t) at 24 h [33]: 164 µg·h/mL; Emax (Candida parapsilosis [34]): 5.5 log10 CFU/kidneys; ED50 (Candida parapsilosis [34]; Lodderomyces parapsilosis): 10.4 mg/kg; MIC (Nakaseomyces glabratus [35]): 0.03 µg/mL (≈ 0.0274 µM); MIC (Candida metapsilosis): 0.06 µg/mL (≈ 0.0549 µM); MIC (Candida albicans [36]): 0.03 µg/mL (≈ 0.0274 µM); MIC (Nakaseomyces glabratus [37]): 0.03 µg/mL (≈ 0.0274 µM); MIC (Candida parapsilosis [38]): 1 µg/mL (≈ 0.915 µM); MIC (Candida parapsilosis [39]): 0.25 µg/mL (≈ 0.229 µM); MIC (Candida parapsilosis [40]): 0.12 µg/mL (≈ 0.11 µM); AUC(0-t) at 24 h [41]: 667 µg·h/mL; MIC (Candida parapsilosis [42]): 0.25 µg/mL (≈ 0.229 µM)
